This note sets out measurements from ChEMBL document CHEMBL3585325, “Discovery of (1R,2S)-2-{[(2,4-Dimethylpyrimidin-5-yl)oxy]methyl}-2-(3-fluorophenyl)-N-(5-fluoropyridin-2-yl)cyclopropanecarboxamide (E2006): A Potent and Efficacious Oral Orexin Receptor Antagonist” (J Med Chem, 2015).

In one data set the target is Cytochrome P450 2C9 (Homo sapiens, UniProt P11712). As to the kind of experiment: Inhibition of CYP2C9 in human liver microsomes using tolbutamide as susbtrate incubated for 30 mins prior to substrate addition for 10 mins by LC-MS/MS analysis. The data set is classed as ADME.
Data set [1] deals with T1, Orexin/Hypocretin receptor type 1 (Homo sapiens, UniProt O43613).
T1 sequence (O43613 whole entry): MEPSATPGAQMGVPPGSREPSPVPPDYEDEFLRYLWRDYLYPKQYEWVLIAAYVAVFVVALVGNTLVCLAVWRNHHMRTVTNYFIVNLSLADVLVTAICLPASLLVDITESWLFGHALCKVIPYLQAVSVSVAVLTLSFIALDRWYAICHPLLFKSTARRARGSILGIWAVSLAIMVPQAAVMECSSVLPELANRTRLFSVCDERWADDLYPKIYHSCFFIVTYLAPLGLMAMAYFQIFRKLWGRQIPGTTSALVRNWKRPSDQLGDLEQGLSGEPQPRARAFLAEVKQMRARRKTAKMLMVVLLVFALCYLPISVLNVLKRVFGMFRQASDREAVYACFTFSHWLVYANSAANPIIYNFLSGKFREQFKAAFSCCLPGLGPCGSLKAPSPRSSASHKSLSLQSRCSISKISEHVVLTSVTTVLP
As to the kind of experiment: Binding affinity to human OX1R by radioligand displacement binding assay. The method, boiled down:
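Ki values come from single experiments run in triplicate.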

Another data set deals with Cytochrome P450 2C19 (Homo sapiens, UniProt P33261). As to the kind of experiment: Inhibition of CYP2C19 in human liver microsomes using S-mephenytoin as susbtrate incubated for 30 mins prior to substrate addition for 10 mins by LC-MS/MS analysis. The data set is classed as ADME.
Data set [2] can be described thus: Half life in C57BL/6NCrlCrlj mouse at 10 mg/kg, po by LC-MS/MS analysis. The format is ADME, organism-based. Conditions: in vivo. Put shortly:
(§1)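 Male C57BL/6NCrlCrlj mice dosed orally at 10 mg/kg in 10% Cremophor EL, 5% DMSO in saline. Tail-vein blood was taken at set time points and spun to plasma. Quantified by LC-MS/MS (MRM, positive mode) with internal standard and a 1/x²-weighted calibration. Parameters came from noncompartmental analysis.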

The target in data set [3] is T2, CYP3A (Homo sapiens, UniProt P08684+P20815+P24462+Q9HB55). As to the kind of experiment: Time dependent inhibition of CYP3A in human liver microsomes assessed as enzyme activity using midazolam as substrate at 10 uM incubated for 30 mins prior to substrate addition for 10 mins by LC-MS/MS analysis. The format is ADME. Further details: scale not given: the % may be the effect or the level left. Conditions: probe midazolam, read-out: Activity. Put shortly:
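Test compound at 10 μM preincubated 30 min at 37 °C with human liver microsomes (0.2 mg/mL), with or without an NADPH-generating system. Mixture then diluted 10-fold into a marker-substrate cocktail plus NADPH system and incubated 10 min at 37 °C. Midazolam served as the CYP3A probe. Metabolites measured by LC−MS/MS. Result is the residual activity with NADPH relative to without, as % of control.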

Data set [4] is described as follows: Oral bioavailability in C57BL/6NCrlCrlj mouse at 30 mg/kg by LC-MS/MS analysis. The format is ADME, organism-based. Conditions: in vivo.
A short description of data set [5]: Drug uptake in C57BL/6NCrlCrlj mouse CSF at 10 mg/kg, po administered as single dose measured after 3 hrs by LC-MS/MS analysis. The format is ADME, organism-based, Cerebrospinal fluid. Conditions: read-out: Drug uptake. The method, boiled down: (§2)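 Male C57BL/6NCrlCrlj mice given a single 10 mg/kg oral dose as a suspension in 0.5% aqueous methylcellulose. At 1 or 3 h, under pentobarbital anesthesia, CSF was taken from the cisterna magna and then blood from the abdominal aorta (spun to plasma). Samples were acetonitrile-precipitated with deuterated internal standard and run by LC-MS/MS. Values are mean with SEM.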

Data set [6] deals with T2, CYP3A. As to the kind of experiment: Inhibition of CYP3A in human liver microsomes assessed as enzyme activity using midazolam as substrate incubated for 30 mins prior to substrate addition for 10 mins by LC-MS/MS analysis. The data set is classed as ADME. Conditions: probe midazolam. The method, boiled down:
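Compound preincubated 30 min at 37 °C with human liver microsomes (0.2 mg/mL), with or without an NADPH-generating system. The mix was diluted 10-fold into a marker-substrate cocktail plus NADPH system and incubated 10 min at 37 °C. Marker metabolites were measured by LC-MS/MS; residual activity with NADPH was expressed relative to without.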

Data set [7] has as its system Mus musculus. As to the kind of experiment: Sleep promoting activity in C57BL/6NCrlCrlj mouse assessed as reduction in wakefulness time at 30 mg/kg, po administered immediately prior to beginning of dark cycle measured during first 3 hrs after drug administration by electroencephalogram/electromyogram analysis (reference value: 116.7 min). The format is functional. Put shortly: (§3)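 Male C57BL/6NCrlCrlj mice implanted with EEG/EMG electrodes were dosed orally in 10% Cremophor EL, 5% DMSO in saline just before lights-off (ZT12) and recorded from ZT12 to ZT20. Group sizes were n=6 dosed and n=7 vehicle. Stages were scored by software with blinded visual confirmation; cumulative first-3-h times are mean with SEM. Dunnett's test was run after one-way ANOVA.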

A short description of data set [8]: Half life in C57BL/6NCrlCrlj mouse at 1 mg/kg, iv by LC-MS/MS analysis. The data set is classed as ADME, organism-based. Conditions: in vivo. Put shortly: (§4)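 Male C57BL/6NCrlCrlj mice dosed intravenously at 1 mg/kg in 10% DMSO in water. Blood was taken from the tail vein at set time points and spun to plasma. Concentrations were measured by LC-MS/MS (MRM, positive mode) against a 1/x²-weighted standard curve with internal standard. Parameters came from noncompartmental analysis.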

In data set [9] the test system is Mus musculus. As to the kind of experiment: Sleep promoting activity in C57BL/6NCrlCrlj mouse assessed as reduction in wakefulness time at 10 mg/kg, po administered immediately prior to beginning of dark cycle measured during first 3 hrs after drug administration by electroencephalogram/electromyogram analysis (reference value: 116.7 min). The format is functional. Put shortly: as §3

Data set [10] can be described thus: Tmax in C57BL/6NCrlCrlj mouse at 10 mg/kg, po by LC-MS/MS analysis. The data set is classed as ADME, organism-based. Conditions: in vivo. The method, boiled down:
as §1

Data set [11] is described as follows: Cmax in C57BL/6NCrlCrlj mouse at 10 mg/kg, po by LC-MS/MS analysis. The data set is classed as ADME, organism-based. Further details: dose 10 mg/kg, route oral. Conditions: in vivo. Put shortly:
as §1

A short description of data set [12]: Tmax in C57BL/6NCrlCrlj mouse at 30 mg/kg, po by LC-MS/MS analysis. The format is ADME, organism-based. Conditions: in vivo.
Data set [13] in a line: AUC (0 to infinity) in C57BL/6NCrlCrlj mouse at 1 mg/kg, iv by LC-MS/MS analysis. Conditions: in vivo. The data set is classed as ADME, organism-based. Further details: dose 1 mg/kg, time infinity, route intravenous. The method, boiled down: as §4
A short description of data set [14]: AUC (0 to infinity) in C57BL/6NCrlCrlj mouse at 30 mg/kg, po by LC-MS/MS analysis. The data set is classed as ADME, organism-based. Further details: dose 30 mg/kg, time infinity, route oral. Conditions: in vivo.
The nature of data set [15]: Cmax in C57BL/6NCrlCrlj mouse at 30 mg/kg, po by LC-MS/MS analysis. Conditions: in vivo. The arrangement: dose 30 mg/kg, route oral. The format is ADME, organism-based.
The nature of data set [16]: Volume of distribution at steady state in C57BL/6NCrlCrlj mouse at 1 mg/kg, iv by LC-MS/MS analysis. The format is ADME, organism-based. Conditions: in vivo, read-out: Vdss. The method, boiled down:
as §4

Data set [17] is described as follows: Drug uptake in C57BL/6NCrlCrlj mouse CSF at 10 mg/kg, po administered as single dose measured after 1 hr by LC-MS/MS analysis. Conditions: read-out: Drug uptake. The format is ADME, organism-based, Cerebrospinal fluid. Put shortly:
as §2

Data set [18] concerns Mus musculus. As to the kind of experiment: Sleep promoting activity in C57BL/6NCrlCrlj mouse assessed as increase in non-REM sleep at 30 mg/kg, po administered immediately prior to beginning of dark cycle measured during first 3 hrs after drug administration by electroencephalogram/electromyogram analysis (reference value: 62.6 min). The data set is classed as functional. The method, boiled down:
as §3

Structures are written as SMILES. Bounds are passed on as bounds.

Chain of Cytochrome P450 2C19 (P33261 whole entry): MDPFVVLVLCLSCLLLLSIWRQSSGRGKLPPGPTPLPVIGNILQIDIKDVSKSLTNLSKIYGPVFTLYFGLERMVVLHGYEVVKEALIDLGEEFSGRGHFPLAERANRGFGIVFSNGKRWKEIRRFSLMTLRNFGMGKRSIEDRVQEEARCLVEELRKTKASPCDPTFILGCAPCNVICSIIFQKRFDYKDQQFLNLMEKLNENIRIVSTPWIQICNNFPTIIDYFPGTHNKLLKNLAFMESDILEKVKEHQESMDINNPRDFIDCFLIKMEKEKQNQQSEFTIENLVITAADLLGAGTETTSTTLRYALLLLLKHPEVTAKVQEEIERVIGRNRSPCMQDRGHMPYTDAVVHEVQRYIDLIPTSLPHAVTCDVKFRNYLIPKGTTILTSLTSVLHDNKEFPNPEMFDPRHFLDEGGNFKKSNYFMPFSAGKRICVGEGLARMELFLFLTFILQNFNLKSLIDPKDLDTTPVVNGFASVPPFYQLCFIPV
Chain of Cytochrome P450 2C9 (P11712 whole entry): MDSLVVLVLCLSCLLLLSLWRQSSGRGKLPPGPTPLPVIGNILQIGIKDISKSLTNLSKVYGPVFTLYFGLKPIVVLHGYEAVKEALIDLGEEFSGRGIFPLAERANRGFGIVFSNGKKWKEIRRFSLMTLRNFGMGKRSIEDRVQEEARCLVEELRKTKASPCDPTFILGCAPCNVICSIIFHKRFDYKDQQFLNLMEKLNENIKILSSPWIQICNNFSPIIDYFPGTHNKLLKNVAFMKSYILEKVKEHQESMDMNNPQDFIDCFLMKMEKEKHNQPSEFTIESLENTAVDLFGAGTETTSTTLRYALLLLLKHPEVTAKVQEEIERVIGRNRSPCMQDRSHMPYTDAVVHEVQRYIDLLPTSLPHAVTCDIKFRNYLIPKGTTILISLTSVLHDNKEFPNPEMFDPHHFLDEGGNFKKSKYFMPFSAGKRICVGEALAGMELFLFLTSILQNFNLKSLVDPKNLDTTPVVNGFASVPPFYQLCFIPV

Take `Cc1ncc(OC[C@@]2(c3cccc(F)c3)C[C@H]2C(=O)Nc2ccc(F)cn2)c(C)n1` [LEMBOREXANT]: the half-inhibitory concentration (IC50) at Cytochrome P450 2C9 and on Cytochrome P450 2C19 was more than 20 µM each time. This compound had an inhibition constant Ki in data set [1] of 0.006 µM. Moreover, the half-life in data set [2] was 2.2 h; in data set [8] it was 2.16 h. Further, at CYP3A [3], the activity at 10 min, 10 µM turned out to be 76%. The same compound registered a bioavailability in data set [4] of 13.4%. Also, the concentration at 3 h in data set [5] came out at 7.6 nM. Also, on CYP3A [6], the IC50 at 30 min is more than 20 µM. The Time in the data set with Mus musculus [7] worked out at 75.3 min; in the data set on Mus musculus [9], 77.1 min; with Mus musculus [18], 95.5 min. For the same compound, the Tmax came out at 0.25 h in [10] and 1 h in [12]. The highest concentration (Cmax) in [11] was 488 ng/mL; in [15] it was 961 ng/mL. Moreover, the values for the total exposure AUC(0-inf) in data set [13] and in [14] were 1030 ng·h/mL and 4130 ng·h/mL, respectively. Further, the Vd in [16] is 2.71 L/kg. In addition, the concentration at 1 h in data set [17] turned out to be 32.8 nM.
